Published values gathered from unrelated publications.
Each line is one published result; the experiments were not run side by side.
Target: Phosphatidylinositol 4-phosphate 5-kinase type-1 gamma (PIP5K1C, Homo sapiens, UniProt O60331)

`CN(c1nccc(-c2cnn3ncccc23)n1)C1CC1` gave a remaining binding of 100% (binding; 1 µM).
`COc1ccc2c(c1)O[C@H](c1ccc(OC)c(OC)c1)C[C@@H]2NC(=O)C1(c2ccc3c(c2)OC(F)(F)O3)CC1` gave a remaining binding of 100% (cell-free assay, competition with immobilised ligand; 1 µM).
`F[C@@H]1CCN(c2nccc(-c3cnn4ncccc34)n2)C1` gave a remaining binding of 100% (binding; 1 µM).
For `O=C(NCCCN1CCOCC1)c1ccc(Nc2nccc(-c3cc4ccccc4s3)n2)cc1`, the remaining binding was 2.3% (binding, competition with immobilised ligand; 1 µM).
With `COc1cccc(CNC(=O)c2nc3scc(COCc4ccc(C(=O)O)cc4)c3c(=O)[nH]2)c1` the remaining binding was 63.7% (cell-free assay, competition with immobilised ligand; 1 µM).
The remaining binding of `CN(C)c1nccc(-c2cnc3ncccn23)n1` is reported as 100% (binding; 1 µM).
`CNC(=O)Nc1ccc2c(c1)CC[C@@]21OC(=O)N(CC(=O)N(Cc2ccc(F)cc2)[C@@H](C)C(F)(F)F)C1=O` gave a remaining binding of 100% (cell-free assay, competition with immobilised ligand; 1 µM).
With `c1cncc(-c2cccc(Nc3nccc(NC4CCCCC4)n3)c2)c1` the remaining binding was 0% (binding, competition with immobilised ligand; 10 µM).
`C[C@@H]1CN(c2cc(-c3n[nH]c4ccc(OC5(C)CC5)cc34)ncn2)C[C@H](C)O1` gave a remaining binding of 92% (cell-free assay, competition with immobilised ligand; 0.1 µM).
The remaining binding of `O=C(Nc1c[nH]nc1C(=O)NC1CCNCC1)c1cc(F)cc(F)c1` is reported as 87% (binding, competition with immobilised ligand; 1 µM).
`Nc1ncc2c(n1)-c1c([nH]c3ccc(C#CC4CC4)cc13)CCCC2` gave a remaining binding of 57% (binding, competition with immobilised ligand; 1 µM).
`Cc1nc(C2CCN(C(=O)c3ccc(OC(F)(F)F)cc3N)CC2)c2ncc(N3CCN(C)CC3)cc2n1` has a remaining binding of 94% (cell-free assay, competition with immobilised ligand; 1 µM).
With `N[C@H]1CCN(c2nccc(-c3cnn4ncccc34)n2)C1` the remaining binding was 63% (binding; 1 µM).
`O=C(c1ccc(Nc2ncc(Cl)c(-c3ccc(Cl)s3)n2)cc1)N1CCC(N2CCCC2)CC1` gave a remaining binding of 72% (binding, competition with immobilised ligand; 1 µM).
With `C[C@@H]1CCN(c2nccc(-c3cnn4ncccc34)n2)C1` the remaining binding was 99% (binding; 1 µM).
The remaining binding of `CCN1CCN(Cc2ccc(C(=O)Nc3ccc(C)c(Oc4ccc5c(c4)CC(=O)N5)c3)cc2C(F)(F)F)CC1` is reported as 92% (binding, competition with immobilised ligand; 1 µM).
With `CCOCCn1cc(C(=O)Nc2ccc(-n3nc(-c4cccnc4)cc3C(F)(F)F)cn2)ccc1=O` the remaining binding was 100% (cell-free assay, competition with immobilised ligand; 1 µM).
The remaining binding of `COc1cnc(Nc2cccc(S(N)(=O)=O)c2)nc1N1CCN(c2ccccc2)CC1` is reported as 100% (binding, competition with immobilised ligand; 1 µM).
